We go through one molecule from ChEMBL document CHEMBL4411261, “Down-Regulation of the Androgen Receptor by G-Quadruplex Ligands Sensitizes Castration-Resistant Prostate Cancer Cells to Enzalutamide” (J Med Chem, 2018).

Molecules are shown by their SMILES. Activity calls are given as the source filed them. The rule behind the calls is not given here.

The nature of data set [1]: Stabilization of AGTGAGAGTGAGAGAGAGAGTGAGAGTGAGAGTGA/TCACTCTCACTCTCACTCTCTCTCTCACTCTCACT dsDNA (unknown origin) assessed as assessed as effect on conformational change at 16 uM after 16 hrs in presence of 100 mM K+ by CD spectra analysis. Put shortly: (§1)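 CD: oligos at 4 μM final in 10 mM lithium cacodylate pH 7.4, 100 mM KCl, annealed 95 °C 5 min then 4 h room temperature; duplex from equimolar strands. Ligand 16 μM final, 16 h room temperature. Spectra 230−320 nm, 5 mm cell, two scans averaged at 20 °C, buffer-subtracted; melting from spectra 20−90 °C in 5 °C steps.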

In data set [2] the test system is Quadruplex DNA. The data set is described as follows: Stabilization of AR G-quadruplex oligonucleotide in human 22Rv1 cells assessed as reduction in AR-VS protein level at IC50 after 48 hrs by Western immunoblot assay. The data set is classed as cell-based.
The test system of data set [3] is Quadruplex DNA. The data set is described as follows: Stabilization of AR G-quadruplex oligonucleotide in human LNCAP cells assessed as reduction in AR-FL protein level by immunoblotting assay. The data set is classed as cell-based. Put shortly: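 Lysate proteins immunoblotted. Vinculin or β-actin used as loading control, peroxidase-linked secondary antibodies, ECL chemiluminescent detection, autoradiography, densitometric scan. Untreated cells received DMSO.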

The nature of data set [4]: Binding affinity to 5'-Biotinylated-AGTGAGAGTGAGAGAGAGAGTGAGAGTGAGAGTGA ssDNA (unknown origin) by SPR analysis. Put shortly:
(§2)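 SPR on streptavidin chip; 5′-biotinylated oligo folded by heating 95 °C 5 min in 10 mM lithium cacodylate, 150 mM KCl, then immobilized at 30 nM to about 600 RU; empty reference cell. Compound 0.7−400 nM in HEPES-KCl (pH 7.4, 0.15 M KCl, 3 mM EDTA) at 40 °C, 40 μL/min, 260 s contact, 600 s dissociation; glycine pH 2.0 regeneration; steady-state affinity fit; at least two independent runs.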

For data set [5], the system named is PC-3. Kind of data set: Synergistic cytotoxicity against human PC3 cells assessed as combination index for reduction in cell viability measured at ED75 Enzalutamide at 0.001 to 0.1 uM after 72 hrs by MTS assay based Chou and Talay's plot analysis.
The test system of data set [6] is Quadruplex DNA. Kind of data set: Stabilization of AR G-quadruplex oligonucleotide in human 22Rv1 cells assessed as down-regulation of BCL2 mRNA expression at IC50 after 48 hrs by RT-PCR analysis. In kind it is cell-based. The method in brief:
(§3)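 Transcripts quantified by TaqMan real-time PCR with RNaseP as normalizer; relative quantity versus untreated cells by the 2−ΔΔCt method. Panel genes measured with a 92-gene cancer-mechanism TaqMan array.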

Data set [7] concerns Quadruplex DNA. The data set is described as follows: Stabilization of AR G-quadruplex oligonucleotide in human LNCAP cells assessed as reduction in AR mRNA expression at IC50 after 48 hrs by RT-PCR analysis. In kind it is cell-based. The method in brief: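 Cells grown in RPMI-1640 with 10% fetal calf serum, 37 °C, 5% CO2, treated at an equitoxic concentration. Transcripts quantified by TaqMan real-time RT-PCR, normalized to RNaseP, expressed as relative quantity versus untreated cells (calibrator) by the 2−ΔΔCt method.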

Data set [8] is described as follows: Stabilization of TTTTTAGTGAGAGTGAGAGAGAGAGTGAGAGTGAGAGTGATTTTTCTGCATATAAGCAGCTGCTTTTTGCC DNA (unknown origin) assessed as inhibition of polymerase progression at G4 site by measuring reduction in full length amplified product using GGCAAAAAGCAGCTGCTTATATGCAG as primer at 12.5 to 200 nM after 30 mins in presence of 5'-end labeled [gamma32P]ATP by phosphorimaging based taq polymerase stop assay. The method in brief:
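Primer 5′-labeled with [γ-32P]ATP by T4 polynucleotide kinase, 37 °C, 30 min. Labeled primer (72 nM final) annealed to template (36 nM final) in 10 mM lithium cacodylate pH 7.4, with or without 10 mM KCl, by heating at 95 °C for 5 min then slow cooling.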

A short description of data set [9]: Stabilization of AGTGAGAGTGAGAGAGAGAGTGAGAGTGAGAGTGA/TCACTCTCACTCTCACTCTCTCTCTCACTCTCACT dsDNA (unknown origin) assessed as change in melting temperature at 16 uM after 16 hrs in presence of 100 mM K+ by CD spectra analysis. Put shortly: as §1
Data set [10] concerns Quadruplex DNA. The data set is described as follows: Stabilization of AR G-quadruplex oligonucleotide in human DU145 cells assessed as down-regulation of ITGB3 mRNA expression at IC50 after 48 hrs by RT-PCR analysis. The data set is classed as cell-based. Put shortly:
as §3

The subject of data set [11] is Quadruplex DNA. Kind of data set: Binding affinity to 5'-Biotinylated-AR1 G-quadruplex oligonucleotide (unknown origin) by SPR analysis relative to control. In kind it is nucleic-acid assay.
A further data set has as its system DU-145. Kind of data set: Effect on JUN mRNA expression in human DU145 cells at IC50 after 48 hrs by RT-PCR analysis. In kind it is functional, cell-based. Put shortly: as §3
Data set [12] has as its system Quadruplex DNA. Kind of data set: Stabilization of AR G-quadruplex oligonucleotide in human 22Rv1 cells assessed as reduction in AR mRNA expression at IC50 after 6 to 72 hrs by RT-PCR analysis. In kind it is cell-based. The note with it: TDE = time-dependent effect. Put shortly:
as §3

Data set [13] has as its system Quadruplex DNA. Kind of data set: Stabilization of AR G-quadruplex oligonucleotide in human 22Rv1 cells assessed as reduction in AR-FL protein level at IC50 after 48 hrs by Western immunoblot assay. In kind it is cell-based.
The test system of data set [14] is PC-3. The data set is described as follows: Effect on c-MYC mRNA expression in human PC3 cells at IC50 after 48 hrs by RT-PCR analysis. The data set is classed as functional, cell-based. The method in brief: as §3
The test system of another data set is CWR22R. The data set is described as follows: Synergistic cytotoxicity against human 22Rv1 cells expressing full length androgen receptor H875Y point mutant assessed as reduction in cell viability at 0.001 to 0.1 uM after 72 hrs in presence of Enzalutamide by MTS assay based CI-Fa plot analysis. In kind it is functional. Put shortly:
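Cells in RPMI-1640 with 10% fetal calf serum were exposed to ligand (0.001−0.1 μM) plus enzalutamide (0.5−50 μM) at a fixed ratio, five concentrations, for 72 h at 37 °C, 5% CO2. Viability read by MTS absorbance at 490 nm after 4 h. Combination index computed at ED50 and ED75 by the Chou–Talalay method.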

Data set [15] has as its target Quadruplex DNA. Kind of data set: Binding affinity to 5'-Biotinylated-AR1 G-quadruplex oligonucleotide (unknown origin) by SPR analysis. The data set is classed as nucleic-acid assay. The method in brief:
as §2

Data set [16] has as its system PC-3. Kind of data set: Synergistic cytotoxicity against human PC3 cells assessed as ED50 for Enzalutamide at 0.001 to 0.1 uM after 72 hrs by MTS assay. The note with it: PC-3, 72 h.
Data set [17] relates to Quadruplex DNA. The data set is described as follows: Stabilization of AR G-quadruplex oligonucleotide in human 22Rv1 cells assessed as regulation of PTEN mRNA expression at IC50 after 48 hrs by RT-PCR analysis. The data set is classed as cell-based. The method in brief: as §3
Data set [18] in a line: Drug uptake in human PNT1A cells at 160 nM after 24 hrs by DAPI staining-based fluorescence microscopic analysis. The data set is classed as ADME, cell-based. The note with it: 0.16 µM.

On to `CN(C)CCCn1c(=O)c2ccc3c(=O)n(CCCN(C)C)c(=O)c4c5[nH]c6ccccc6[nH]c5c(c1=O)c2c34.Cl.Cl`, for which the outcome (in data set [1]; in the data set with DU-145; in the data set with PC-3 [14]) was inactive. Also, the outcome with Quadruplex DNA [2], in the data set on Quadruplex DNA [3], in the data set with Quadruplex DNA [6], in the data set on Quadruplex DNA [7], with Quadruplex DNA [10] and with Quadruplex DNA [13] was Active. In the data set on Quadruplex DNA [17], the result was Active. Besides, the Kd worked out at 196 nM in data set [4] and 17.9 nM at Quadruplex DNA [15]. Further, the CI is above 1 in the data set with PC-3 [5] and below 0.5 in the data set on CWR22R. The inhibition result in data set [8] was “inactive”. The thermal shift (ΔTm) in data set [9] turned out to be 2.7 °C. In the data set on Quadruplex DNA [11], this molecule had an RBA of 100%. For the same molecule, the Activity entry in the data set on Quadruplex DNA [12] was “Tde”. In the data set with PC-3 [16], the half-maximal effective concentration (EC50) amounted to 2180 nM. In addition, in data set [18], the Drug uptake entry was “Active”.
